The results in this text go back to ChEMBL document CHEMBL1141612, “Glyconanobiotics: Novel carbohydrated nanoparticle antibiotics for MRSA and Bacillus anthracis” (2008).

What all share (type): functional
Test [1] relates to Staphylococcus aureus. The experiment in a line: Antibacterial activity against Staphylococcus aureus ATCC 25923 after 24 hrs by broth dilution MIC assay. The note with it: ATCC 25923, 24 h. Summed up: (§1)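 Broth serial dilution. For nanoparticle emulsions, the drug content is assumed equal to the amount used in the polymerization, expressed as µg drug per mL of undiluted emulsion.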
Background: Dilution methods test growth across graded concentrations, often in twofold steps.

Test [2] has as its system Bacillus anthracis. The experiment in a line: Antibacterial activity against Bacillus anthracis after 24 hrs by broth dilution MIC assay. Summed up: as §1
In test [3] the test system is Staphylococcus aureus. The experiment in a line: Antibacterial activity against methicillin-resistant Staphylococcus aureus ATCC 43300 after 24 hrs by broth dilution MIC assay. Conditions: ATCC 43300, 24 h. In a few lines:
as §1

The structures appear in SMILES notation. ≈ marks a conversion by molar mass, not a printed value.

In general, MIC refers to the lowest concentration that inhibits growth of the organism. Read a high MIC as a need for much substance. In the case of `C=CC(=O)O[C@@H]1[C@H]2OC(C)(C)O[C@H]2O[C@@H]1C(COC(=O)CCC(=O)O[C@H]1C(=O)N(SC(C)CC)[C@H]1c1ccccc1Cl)OC(=O)CCC(=O)O[C@H]1C(=O)N(SC(C)CC)[C@H]1c1ccccc1Cl` (stereo partly specified) [LACTAM MONOMER], the results for the MIC in test [1], in test [2] and in test [3] were 128 µg/mL (≈ 127 µM), 64 µg/mL (≈ 63.4 µM) and 128 µg/mL (≈ 127 µM), respectively.
On to `CC1(C)S[C@@H]2[C@H](NC(=O)Cc3ccccc3)C(=O)N2[C@H]1C(=O)O` [PENICILLIN G], for which the MIC was 0.012 µg/mL (≈ 0.0359 µM) in test [1] and 16 µg/mL (≈ 47.8 µM) in test [3].
For the compound `C=CC(=O)O[C@@H]1[C@@H]2OC(C)(C)O[C@@H]2O[C@@H]1C(COC(C)=O)OC(=O)CCC(=O)N1CCN(c2cc3c(cc2F)c(=O)c(C(=O)O)cn3C2CC2)CC1` (stereo partly specified) [CIPROFLOXACIN ACRYLATE], the figures for the MIC in test [1], in test [2] and in test [3] were 32 µg/mL (≈ 43.9 µM), 16 µg/mL (≈ 21.9 µM) and 32 µg/mL (≈ 43.9 µM), respectively.
With `C=CC(=O)O[C@@H]1[C@@H]2OC(C)(C)O[C@@H]2O[C@@H]1C(COC(C)=O)OC(=O)CCC(=O)N[C@@H]1C(=O)N2C1SC(C)(C)[C@@H]2C(=O)O` (stereo partly specified), the MIC in test [1], in test [2] and in test [3] was more than 256 µg/mL in each case.
